Calls of active or inactive are those of the source. The rule behind the calls is not given here.
Columns and labels:
[1] = tested on: A2058; assay: Antiproliferative activity against human A2058 cells assessed as cell viability at 50 uM measured after 24 hrs by celltiter-blue assay relative to control; assay type: functional; conditions: A2058, 24 h, read-out: Activity
Procedure, shortened: (§1)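 Human melanoma cells seeded at 8.5 × 10^4 cells/well in 96-well plates and treated 24 h with test compound (up to 50 μM) against a DMSO control; viability read as in the group's earlier method. Three to five independent experiments (n = 9−15); mean ± SEM, ANOVA with Bonferroni post hoc test vs DMSO.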

[2] = tested on: MEL-JUSO; assay: Antiproliferative activity against human MelJuSo cells assessed as cell viability at 50 uM measured after 24 hrs by celltiter-blue assay relative to control; assay type: functional; conditions: read-out: Activity; procedure, shortened: as §1
[3] = target: T1, Estrogen receptor (Homo sapiens, UniProt P03372)
T1 sequence (P03372 whole entry): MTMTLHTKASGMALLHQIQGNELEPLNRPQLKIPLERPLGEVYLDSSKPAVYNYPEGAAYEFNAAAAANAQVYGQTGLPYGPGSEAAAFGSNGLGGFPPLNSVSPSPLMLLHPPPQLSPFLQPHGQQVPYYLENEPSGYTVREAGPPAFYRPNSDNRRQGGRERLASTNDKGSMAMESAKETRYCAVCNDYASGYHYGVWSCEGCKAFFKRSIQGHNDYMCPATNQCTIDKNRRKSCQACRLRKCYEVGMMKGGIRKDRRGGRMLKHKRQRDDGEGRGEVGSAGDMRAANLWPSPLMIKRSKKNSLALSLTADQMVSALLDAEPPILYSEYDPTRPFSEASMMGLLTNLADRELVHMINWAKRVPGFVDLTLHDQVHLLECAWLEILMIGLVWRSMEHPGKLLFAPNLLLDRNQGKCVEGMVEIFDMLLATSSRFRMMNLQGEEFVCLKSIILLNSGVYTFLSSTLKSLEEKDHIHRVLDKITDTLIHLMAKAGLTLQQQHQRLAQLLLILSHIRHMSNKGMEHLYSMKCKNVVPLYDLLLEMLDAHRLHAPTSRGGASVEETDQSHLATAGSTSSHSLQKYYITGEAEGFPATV

[4] = target: Estrogen receptor beta (Homo sapiens, UniProt Q92731)
[5] = Drug metabolism in pH 7.5 PBS assessed as nitric oxide release at 50 uM measured after 90 mins in presence of K3[Fe(CN)6] by 2,3-diaminonaphthalene-based fluorescence assay
Procedure, shortened: (§2)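 Compound incubated 90 min at 37 °C in PBS pH 7.5 alone, with human plasma, with 50 μM K3[Fe(CN)6], or with 5 mM L-cysteine. Nitrite reacted with 2,3-diaminonaphthalene under acid to give fluorescent naphthotriazole; HgCl2 added to release S-nitrosothiol-bound NO. Release given as % of 1 mol NO/mol compound; 3−4 experiments in duplicate (n = 6−8), mean ± SEM.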

[6] = Drug metabolism in pH 7.5 PBS assessed as free nitrite level at 50 uM measured after 90 mins in presence of L-cysteine by 2,3-diaminonaphthalene-based fluorescence assay; procedure, shortened: as §2
[7] = Drug metabolism in pH 7.5 PBS assessed as nitric oxide release at 50 uM measured after 90 mins in presence of L-cysteine by 2,3-diaminonaphthalene-based fluorescence assay; procedure, shortened: as §2
[8] = Drug metabolism in pH 7.5 PBS assessed as S-nitroso-thiol level at 50 uM measured after 90 mins in presence of L-cysteine by 2,3-diaminonaphthalene-based fluorescence assay; procedure, shortened: as §2
[9] = Retention time of the compound in human whole blood by HPLC analysis; assay type: ADME, tissue-based
Procedure, shortened: (§3)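 Compound incubated 0 to 6 h in human whole blood at 37 °C; proteins precipitated 1:2 (v/v); supernatant analysed by reversed-phase C18 HPLC at 254 nm, water/MeCN gradient with 0.1% TFA, 3.0 mL/min at 50 °C.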

[10] = Drug metabolism in human whole blood assessed as nitric oxide release measured after 6 hrs by HPLC analysis; assay type: ADME, tissue-based; procedure, shortened: as §3
[11] = Drug metabolism in human whole blood assessed as 5d formation measured after 6 hrs by HPLC analysis; assay type: ADME, tissue-based; procedure, shortened: as §3
[12] = tested on: MCF7; assay: Antiproliferative activity against human MCF7 cells assessed as cell viability at 50 uM measured after 24 hrs by celltiter-blue assay relative to control; assay type: functional; conditions: MCF7, 24 h, read-out: Activity
Procedure, shortened: (§4)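 Breast adenocarcinoma lines: MCF-7 grown in Leibovitz's L-15 with 10% FCS and 1% pen/strep without CO2; MDA-MB-231 grown in DMEM with 10% FCS and 1% pen/strep at 5% CO2; both at 37 °C. Viability measured after 24 h treatment at 50 μM vs DMSO. Three independent experiments (n = 9); mean ± SEM, ANOVA/Bonferroni.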

[13] = tested on: MDA-MB-231; assay: Antiproliferative activity against human MDA-MB-231 cells assessed as cell viability at 50 uM measured after 24 hrs by celltiter-blue assay relative to control; assay type: functional; conditions: MDA-MB-231, 24 h, read-out: Activity; procedure, shortened: as §4
[14] = tested on: A2058; assay: Antiproliferative activity against human A2058 cells assessed as reduction in number of proliferating cells at 50 uM measured after 48 hrs by cell counting analysis; assay type: functional, cell-based
Procedure, shortened: (§5)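 A2058 cells plated at 0.5 × 10^6 (24 h) or 0.35 × 10^6 (48 h) per well, Mel-Juso at 0.6 × 10^6 or 0.45 × 10^6. After 24 h cells were treated with 0−50 μM, DMSO as control, then counted electronically after 24 or 48 h. Three independent experiments; mean ± SEM, ANOVA/Bonferroni vs DMSO.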

[15] = tested on: MEL-JUSO; assay: Antiproliferative activity against human MelJuSo cells assessed as reduction in number of proliferating cells at 50 uM measured after 48 hrs by cell counting analysis; assay type: functional, cell-based; procedure, shortened: as §5
[16] = (§6) Cytotoxicity against HUVEC assessed as cell viability at 50 uM measured after 24 hrs by celltiter-blue assay; assay type: cell-based; conditions: human, HUVEC cells; read-out: Activity
Procedure, shortened: (§7)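 HUVEC grown in endothelial cell growth medium at 37 °C, seeded at 7 × 10^4 cells/well in 96-well plates, treated 24 h with test compound up to 50 μM, DMSO as control; viability read as in the group's earlier method.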

[17] = Effect on ER/PI3K pathway in HUVEC assessed as upregulation of COX2 expression up to 20 uM measured after 24 hrs by Western blot analysis; assay type: ADME, cell-based; conditions: human
Procedure, shortened: (§8)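 HUVEC treated 24 h with test compounds at various concentrations, with tamoxifen or 17β-estradiol as references, vs DMSO; COX-2 protein detected by Western blotting. Four independent experiments.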

[18] = Drug metabolism in pH 7.5 PBS assessed as nitric oxide release at 50 uM measured after 90 mins in presence of […] by 2,3-diaminonaphthalene-based fluorescence assay
[19] = tested on: A2058; assay: Antiproliferative activity against human A2058 cells assessed as reduction in cell viability measured after 24 hrs by celltiter-blue assay; assay type: functional, cell-based; conditions: A2058, 24 h; procedure, shortened: as §1
[20] = tested on: MEL-JUSO; assay: Antiproliferative activity against human MelJuSo cells assessed as reduction in cell viability measured after 24 hrs by celltiter-blue assay; assay type: functional, cell-based; procedure, shortened: as §1
[21] = Effect on ER/PI3K pathway in HUVEC assessed as change COX2 expression up to 1 uM measured after 24 hrs by Western blot analysis; assay type: ADME, cell-based; conditions: human; procedure, shortened: as §8
[22] = Stability of the compound in human whole blood measured after 6 hrs by HPLC analysis; assay type: ADME, tissue-based; procedure, shortened: as §3
[23] = tested on: MCF7; assay: Antiproliferative activity against human MCF7 cells assessed as reduction in number of proliferating cells measured after 48 hrs by cell counting analysis; assay type: functional, cell-based
Procedure, shortened: (§9)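 MCF-7 (L-15 with 10% FCS, no CO2) and MDA-MB-231 (DMEM with 10% FCS, 5% CO2) treated 48 h with test compound over a concentration range, DMSO as control; proliferating cells counted. Four independent experiments (n = 8); mean ± SEM, ANOVA with Bonferroni post hoc test vs DMSO.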

[24] = tested on: MDA-MB-231; assay: Antiproliferative activity against human MDA-MB-231 cells assessed as reduction in number of proliferating cells measured after 48 hrs by cell counting analysis; assay type: functional, cell-based; procedure, shortened: as §9
[25] = tested on: A2058; assay: Antiproliferative activity against human A2058 cells assessed as reduction in number of proliferating cells at 25 uM measured after 48 hrs by cell counting analysis; assay type: functional, cell-based; procedure, shortened: as §5
[26] = tested on: MEL-JUSO; assay: Antiproliferative activity against human MelJuSo cells assessed as reduction in number of proliferating cells at 25 uM measured after 48 hrs by cell counting analysis; assay type: functional, cell-based; procedure, shortened: as §5
[27] = tested on: HUVEC; assay: as §6; assay type: cell-based; conditions: human, huvec, 24 h, 50 µM; BLD = below limit of detection; procedure, shortened: as §7
[28] = tested on: HUVEC; assay: Cytotoxicity against HUVEC assessed as reduction in cell viability measured after 24 hrs by celltiter-blue assay; assay type: cell-based; conditions: Homo sapiens; procedure, shortened: as §7
[29] = Effect on ER/PI3K pathway in HUVEC assessed as upregulation of COX2 expression measured after 24 hrs by Western blot analysis; assay type: ADME, cell-based; conditions: human; procedure, shortened: as §8

Estrogen receptor beta, sequence (Q92731 whole entry): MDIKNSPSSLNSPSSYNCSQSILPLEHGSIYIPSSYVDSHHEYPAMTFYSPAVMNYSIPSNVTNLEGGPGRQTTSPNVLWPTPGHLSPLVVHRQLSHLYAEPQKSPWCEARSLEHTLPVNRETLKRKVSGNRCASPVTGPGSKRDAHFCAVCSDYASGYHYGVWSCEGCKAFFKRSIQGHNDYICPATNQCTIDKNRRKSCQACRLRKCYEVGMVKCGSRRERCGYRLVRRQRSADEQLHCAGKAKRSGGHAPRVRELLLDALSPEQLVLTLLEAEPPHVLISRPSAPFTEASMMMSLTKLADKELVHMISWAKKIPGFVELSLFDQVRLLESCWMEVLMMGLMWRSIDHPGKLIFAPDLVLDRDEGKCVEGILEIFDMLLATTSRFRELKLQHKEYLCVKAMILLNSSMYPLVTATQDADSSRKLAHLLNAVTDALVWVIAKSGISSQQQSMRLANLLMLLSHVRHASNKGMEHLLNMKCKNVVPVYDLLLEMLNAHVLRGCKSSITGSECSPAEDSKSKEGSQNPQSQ

| SMILES | viability at 50 µM [1] [%] | viability at 50 µM [2] [%] | IC50 [3] [µM] | IC50 [4] [µM] | Drug metabolism [5] [%] | Drug metabolism [6] [%] | Drug metabolism [7] [%] | Drug metabolism [8] [%] | further results |
| --- | --- | --- | --- | --- | --- | --- | --- | --- | --- |
| CCCCC(=C(c1ccc(F)cc1)c1ccc(F)cc1)c1ccc(S(C)(=O)=O)cc1 | 117 | 75.4 |  |  |  |  |  |  |  |
| CS(=O)(=O)c1ccc(C(CCCO[N+](=O)[O-])=C(c2ccccc2)c2ccccc2)cc1 | 117 | 96.5 | > 5 | 2.7 | 1.5 | 0.7 | 2 | 1.3 |  |
| CS(=O)(=O)c1ccc(C(CCCCO[N+](=O)[O-])=C(c2ccc(F)cc2)c2ccc(F)cc2)cc1 | 106 | 101 | > 5 | 0.2 | 2.5 | 0.4 | 3.8 | 3.4 | Retention_time [9]: 16.4 min; Drug metabolism [10]: Metabolite_Detected; Drug metabolism [11]: Metabolite_Detected; viability at 50 µM [12]: 82.8%; viability at 50 µM [13]: 91.3%; Activity [14]: inactive; Activity [15]: inactive; viability at 24 h, 50 µM [16]: 91.1%; Activity [17]: Not Active |
| CS(=O)(=O)c1ccc(C(CCCCO[N+](=O)[O-])=C(c2ccccc2)c2ccccc2)cc1 | 120 | 87.1 | > 5 | 1.3 | 1.1 | 0.9 | 0.5 | 0.4 | Drug metabolism [18]: 0.1% |
| CS(=O)(=O)c1ccc(C(CCCO)=C(c2ccc(F)cc2)c2ccc(F)cc2)cc1 | 47.6 | 31.4 | > 5 | 3 |  |  |  |  | EC50 [19]: 27.5 µM; EC50 [20]: 36.3 µM |
| CC(=O)Oc1ccccc1C(=O)Oc1ccc(CO[N+](=O)[O-])cc1 |  |  |  |  | 0.2 | 0.8 | 4.4 | 3.6 |  |
| CC/C(=C(\c1ccccc1)c1ccc(OCCN(C)C)cc1)c1ccccc1 [TAMOXIFEN] | 1.8 | 1 |  |  |  |  |  |  | EC50 [19]: 12.5 µM; EC50 [20]: 14.6 µM; Activity [21]: Active |
| CS(=O)(=O)c1ccc(C(CCCCO)=C(c2ccc(F)cc2)c2ccc(F)cc2)cc1 | 17 | 20.5 | > 5 | 0.18 |  |  |  |  | Stability [22]: Stable; Retention_time [9]: 14.5 min; viability at 50 µM [12]: 72.2%; viability at 50 µM [13]: 86.4%; Activity [23]: Dose-dependent effect; Activity [24]: Dose-dependent effect; EC50 [19]: 39.9 µM; EC50 [20]: 34.9 µM; Activity [25]: Active; Activity [26]: Active; Activity [27]: Bld; EC50 [28]: 19.6 µM; Activity [29]: Dose-dependent effect |
| CS(=O)(=O)c1ccc(C(CCCO[N+](=O)[O-])=C(c2ccc(F)cc2)c2ccc(F)cc2)cc1 | 107 | 91.5 | > 5 | > 5 | 0.1 | 0.1 | 2 | 1.9 | Drug metabolism [18]: 2.2% |
| O=S(=O)(NO)c1ccccc1 |  |  |  |  | 48.3 | 0.3 | 3.6 | 3.3 | Drug metabolism [18]: 33.5% |
| CS(=O)(=O)c1ccc(C(CCCO)=C(c2ccccc2)c2ccccc2)cc1 | 63 | 52.7 | > 5 | 1.5 |  |  |  |  |  |
| CS(=O)(=O)c1ccc(C(CCCCO)=C(c2ccccc2)c2ccccc2)cc1 | 106 | 68.6 | > 5 | 1.4 |  |  |  |  |  |

Source: ChEMBL document CHEMBL4359812, “Nitric Oxide-Releasing Selective Estrogen Receptor Modulators: A Bifunctional Approach to Improve the Therapeutic Index” (J Med Chem, 2019)
